Columns and labels:
Type in all cases: functional
Earias vittella [1] = test: Insecticidal activity against third-instar larval stage of Earias vitella assessed as total larval duration time at 10 ug/cm3 administered through artificial diet containing Abelmoschus esculentus seed powder (reference value: 8.2 +/- 0.48 days)
Spodoptera litura [2] = test: Antifeedant activity against third-instar larval stage of Spodoptera litura in compound-treated castor leaves assessed as decrease in diet consumption at 5 ug/cm2 after 24 hr by no-choice leaf disk assay relative to acetone-treated control; parameters: scale not given: the % may be the effect or the level left
How it was run: (§1)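 Larvae were reared on castor leaves at 25 ± 2 °C. In a no-choice test, compound in acetone was painted on the abaxial side of castor leaf disks and air-dried. Five freshly molted third-instar larvae, starved 4 h, were placed per Petri dish with wet cotton. There were five replicates. After 24 h, consumed leaf area was read on a leaf area meter. %AF = 100 − (treated/control)×100.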

Spodoptera litura [3] = test: Antifeedant activity against third-instar larval stage of Spodoptera litura in compound-treated castor leaves assessed as decrease in diet consumption at 10 ug/cm2 after 24 hr by no-choice leaf disk assay relative to acetone-treated control; parameters: scale not given: the % may be the effect or the level left; how it was run: as §1
Spodoptera litura [4] = test: Insecticidal activity against female adult Spodoptera litura in compound-treated castor leaves assessed as adult longevity time at 5 ug/cm2 (reference value: 10 +/- 0.63 days)
Spodoptera litura [5] = test: Insecticidal activity against female adult Spodoptera litura in compound-treated castor leaves assessed as adult longevity time at 10 ug/cm2 (reference value: 10 +/- 0.63 days)
Spodoptera litura [6] = test: Insecticidal activity against male adult Spodoptera litura in compound-treated castor leaves assessed as adult longevity time at 5 ug/cm2 (reference value: 9.4 +/- 0.48 days)
Spodoptera litura [7] = test: Insecticidal activity against male adult Spodoptera litura in compound-treated castor leaves assessed as adult longevity time at 10 ug/cm2 (reference value: 9.4 +/- 0.48 days)
Spodoptera litura [8] = test: Insecticidal activity against adult Spodoptera litura in compound-treated castor leaves assessed as adult deformity at 5 ug/cm2 relative to control
Spodoptera litura [9] = test: Insecticidal activity against adult Spodoptera litura in compound-treated castor leaves assessed as adult deformity at 10 ug/cm2 relative to control
Spodoptera litura [10] = test: Insecticidal activity against adult Spodoptera litura in compound-treated castor leaves assessed as adult emergence at 5 ug/cm2 relative to control
Spodoptera litura [11] = test: Insecticidal activity against adult Spodoptera litura in compound-treated castor leaves assessed as adult emergence at 10 ug/cm2 relative to control
Spodoptera litura [12] = test: Insecticidal activity against pupal stage of Spodoptera litura in compound-treated castor leaves assessed as pupal mortality at 5 ug/cm2 relative to control
Spodoptera litura [13] = test: Insecticidal activity against pupal stage of Spodoptera litura in compound-treated castor leaves assessed as pupal mortality at 10 ug/cm2 relative to control
Spodoptera litura [14] = test: Insecticidal activity against pupal stage of Spodoptera litura in compound-treated castor leaves assessed as pupal weight at 5 ug/cm2 (reference value: 302.4 +/- 5.9 mg)
Spodoptera litura [15] = test: Insecticidal activity against pupal stage of Spodoptera litura in compound-treated castor leaves assessed as pupal weight at 10 ug/cm2 (reference value: 302.4 +/- 5.9 mg)
Spodoptera litura [16] = test: Insecticidal activity against pupal stage of Spodoptera litura in compound-treated castor leaves assessed as pupal duration time at 5 ug/cm2 (reference value: 9.2 +/- 0.74 days)
Spodoptera litura [17] = test: Insecticidal activity against pupal stage of Spodoptera litura in compound-treated castor leaves assessed as pupal duration time at 10 ug/cm2 (reference value: 9.2 +/- 0.74 days)
Spodoptera litura [18] = test: Insecticidal activity against third-instar larval stage of Spodoptera litura in compound-treated castor leaves assessed as larval mortality at 5 ug/cm2 relative to control
Spodoptera litura [19] = test: Insecticidal activity against third-instar larval stage of Spodoptera litura in compound-treated castor leaves assessed as larval mortality at 10 ug/cm2 relative to control
Spodoptera litura [20] = test: Insecticidal activity against third-instar larval stage of Spodoptera litura in compound-treated castor leaves assessed as total larval duration time at 5 ug/cm2 (reference value: 12.4 +/- 0.48 days)
Spodoptera litura [21] = test: Insecticidal activity against third-instar larval stage of Spodoptera litura in compound-treated castor leaves assessed as total larval duration time at 10 ug/cm2 (reference value: 12.4 +/- 0.48 days)
Earias vittella [22] = test: Insecticidal activity against female adult Earias vitella assessed as adult longevity time at 5 ug/cm3 administered through artificial diet containing Abelmoschus esculentus seed powder (reference value: 8.6 +/- 0.48 days)
Earias vittella [23] = test: Insecticidal activity against female adult Earias vitella assessed as adult longevity time at 10 ug/cm3 administered through artificial diet containing Abelmoschus esculentus seed powder (reference value: 8.6 +/- 0.48 days)
Earias vittella [24] = test: Insecticidal activity against male adult Earias vitella assessed as adult longevity time at 5 ug/cm3 administered through artificial diet containing Abelmoschus esculentus seed powder (reference value: 8.2 +/- 0.4 days)
Earias vittella [25] = test: Insecticidal activity against male adult Earias vitella assessed as adult longevity time at 10 ug/cm3 administered through artificial diet containing Abelmoschus esculentus seed powder (reference value: 8.2 +/- 0.4 days)
Earias vittella [26] = test: Insecticidal activity against adult Earias vitella assessed as adult deformity at 10 ug/cm3 administered through artificial diet containing Abelmoschus esculentus seed powder (reference value: 4%)
Earias vittella [27] = test: Insecticidal activity against adult Earias vitella assessed as adult deformity at 5 ug/cm3 administered through artificial diet containing Abelmoschus esculentus seed powder (reference value: 4%)
Earias vittella [28] = test: Insecticidal activity against adult Earias vitella assessed as adult emergence at 5 ug/cm3 administered through artificial diet containing Abelmoschus esculentus seed powder (reference value: 88%)
Earias vittella [29] = test: Insecticidal activity against adult Earias vitella assessed as adult emergence at 10 ug/cm3 administered through artificial diet containing Abelmoschus esculentus seed powder (reference value: 88%)
Earias vittella [30] = test: Insecticidal activity against pupal stage of Earias vitella assessed as pupal mortality at 5 ug/cm3 administered through artificial diet containing Abelmoschus esculentus seed powder (reference value: 8%)
Earias vittella [31] = test: Insecticidal activity against pupal stage of Earias vitella assessed as pupal mortality at 10 ug/cm3 administered through artificial diet containing Abelmoschus esculentus seed powder (reference value: 8%)
Earias vittella [32] = test: Insecticidal activity against pupal stage of Earias vitella assessed as pupal weight at 5 ug/cm3 administered through artificial diet containing Abelmoschus esculentus seed powder (reference value: 88.2 +/- 4.01 mg)
Earias vittella [33] = test: Insecticidal activity against pupal stage of Earias vitella assessed as pupal weight at 10 ug/cm3 administered through artificial diet containing Abelmoschus esculentus seed powder (reference value: 88.2 +/- 4.01 mg)
Earias vittella [34] = test: Insecticidal activity against pupal stage of Earias vitella assessed as pupal duration time at 5 ug/cm3 administered through artificial diet containing Abelmoschus esculentus seed powder (reference value: 6.4 +/- 0.21 days)
Earias vittella [35] = test: Antifeedant activity against third-instar larval stage of Earias vitella assessed as decrease in diet consumption at 5 ug/cm3 administered through artificial diet containing Abelmoschus esculentus seed powder after 24 hr relative to acetone-treated control; parameters: scale not given: the % may be the effect or the level left
How it was run: (§2)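 Artificial diet was modified Klein medium with bhendi (Abelmoschus esculentus) seed powder in place of alfalfa. Compound in acetone was mixed into bhendi meal 12 h before diet preparation so the solvent evaporated. One 3 g diet cube was given to five freshly molted third-instar larvae in a muslin-covered container. After 24 h the cubes were weighed. %AF = 100 − (treated/control)×100.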

Earias vittella [36] = test: Antifeedant activity against third-instar larval stage of Earias vitella assessed as decrease in diet consumption at 10 ug/cm3 administered through artificial diet containing Abelmoschus esculentus seed powder after 24 hr relative to acetone-treated control; parameters: scale not given: the % may be the effect or the level left; how it was run: as §2
Earias vittella [37] = test: Insecticidal activity against pupal stage of Earias vitella assessed as pupal duration time at 10 ug/cm3 administered through artificial diet containing Abelmoschus esculentus seed powder (reference value: 6.4 +/- 0.21 days)
Earias vittella [38] = test: Insecticidal activity against third-instar larval stage of Earias vitella assessed as larval mortality at 10 ug/cm3 administered through artificial diet containing Abelmoschus esculentus seed powder (reference value: 4%)
Earias vittella [39] = test: Insecticidal activity against third-instar larval stage of Earias vitella assessed as larval mortality at 5 ug/cm3 administered through artificial diet containing Abelmoschus esculentus seed powder (reference value: 4%)
Earias vittella [40] = test: Insecticidal activity against third-instar larval stage of Earias vitella assessed as total larval duration time at 5 ug/cm3 administered through artificial diet containing Abelmoschus esculentus seed powder (reference value: 8.2 +/- 0.48 days)

| SMILES | Time (Earias vittella [1]) | Activity (Spodoptera litura [2]) | Activity (Spodoptera litura [3]) | Time (Spodoptera litura [4]) | Time (Spodoptera litura [5]) | Time (Spodoptera litura [6]) | Time (Spodoptera litura [7]) | Activity (Spodoptera litura [8]) | Activity (Spodoptera litura [9]) | Activity (Spodoptera litura [10]) | Activity (Spodoptera litura [11]) | mortality at 5 µg/cm2 (Spodoptera litura [12]) | mortality at 10 µg/cm2 (Spodoptera litura [13]) | Activity (Spodoptera litura [14]) | Activity (Spodoptera litura [15]) | Time (Spodoptera litura [16]) | Time (Spodoptera litura [17]) | mortality at 5 µg/cm2 (Spodoptera litura [18]) | mortality at 10 µg/cm2 (Spodoptera litura [19]) | Time (Spodoptera litura [20]) | also measured |
| --- | --- | --- | --- | --- | --- | --- | --- | --- | --- | --- | --- | --- | --- | --- | --- | --- | --- | --- | --- | --- | --- |
| CC(=O)OC[C@@]12[C@@H](OC(C)=O)C[C@@H](C)[C@](C)([C@@H]3C[C@H]4CC(O)O[C@H]4O3)[C@H]1CC[C@H](OC(C)=O)[C@]21CO1 (stereo not given in full) [15-HYDROXYEPICARYOPTIN] | 10.2 days | 74% | 78% | 7.4 days | 7 days | 8 days | 7.5 days | 7.2% | 9.6% | 70.4% | 62.4% | 22.5% | 27.6% | 272.2 mg | 258.8 mg | 10.8 days | 11.6 days | 20% | 32% | 13.5 days | Time (Spodoptera litura [21]): 14.2 days; Time (Earias vittella [22]): 6.8 days; Time (Earias vittella [23]): 6.6 days; Time (Earias vittella [24]): 6.6 days; Time (Earias vittella [25]): 6.2 days; Activity (Earias vittella [26]): 4%; Activity (Earias vittella [27]): 4%; Activity (Earias vittella [28]): 68%; Activity (Earias vittella [29]): 62%; mortality (Earias vittella [30]): 28%; mortality (Earias vittella [31]): 34%; Activity (Earias vittella [32]): 58 mg; Activity (Earias vittella [33]): 57.2 mg; Time (Earias vittella [34]): 9 days; Activity (Earias vittella [35]): 62.15%; Activity (Earias vittella [36]): 71.84%; Time (Earias vittella [37]): 9.6 days; mortality (Earias vittella [38]): 8%; mortality (Earias vittella [39]): 8%; Time (Earias vittella [40]): 9.8 days |
| CC[C@@](C)(OC(C)=O)C(=O)O[C@H]1[C@H](OC(C)=O)C[C@@H]2[C@@](C)([C@@H]3C[C@H]4C=CO[C@H]4O3)[C@H](C)C[C@H](OC(C)=O)[C@@]2(COC(C)=O)[C@@]12CO2 [CLERODENDRIN B ACETATE] | 9.7 days | 65.8% | 75% | 8.2 days | 8 days | 9 days | 8.5 days | 4.8% | 8.8% | 72% | 64% | 22.7% | 27% | 284.4 mg | 273.2 mg | 10.2 days | 11 days | 20% | 24% | 12.6 days | Time (Spodoptera litura [21]): 13.1 days; Time (Earias vittella [22]): 7.4 days; Time (Earias vittella [23]): 7.2 days; Time (Earias vittella [24]): 6.8 days; Time (Earias vittella [25]): 6.4 days; Activity (Earias vittella [26]): 4%; Activity (Earias vittella [27]): 4%; Activity (Earias vittella [28]): 72.5%; Activity (Earias vittella [29]): 64%; mortality (Earias vittella [30]): 24%; mortality (Earias vittella [31]): 32%; Activity (Earias vittella [32]): 71.2 mg; Activity (Earias vittella [33]): 64.2 mg; Time (Earias vittella [34]): 7 days; Activity (Earias vittella [35]): 51%; Activity (Earias vittella [36]): 69%; Time (Earias vittella [37]): 8.8 days; mortality (Earias vittella [38]): 4%; mortality (Earias vittella [39]): 4%; Time (Earias vittella [40]): 9.2 days |
| CC[C@@](C)(OC(C)=O)C(=O)O[C@H]1[C@H](O)C[C@@H]2[C@@](C)([C@@H]3C[C@H]4C=CO[C@H]4O3)[C@H](C)C[C@H](OC(C)=O)[C@@]2(COC(C)=O)[C@@]12CO2 [CLERODENDRIN B] | 11.2 days | 76.5% | 84.9% | 6.4 days | 5.2 days | 6.8 days | 6.2 days | 12% | 16.8% | 59.2% | 46.4% | 29.4% | 37% | 240 mg | 220.2 mg | 12 days | 13 days | 32% | 44% | 14.5 days | Time (Spodoptera litura [21]): 15.8 days; Time (Earias vittella [22]): 5.8 days; Time (Earias vittella [23]): 4.8 days; Time (Earias vittella [24]): 5.4 days; Time (Earias vittella [25]): 4.6 days; Activity (Earias vittella [26]): 16%; Activity (Earias vittella [27]): 8%; Activity (Earias vittella [28]): 52.5%; Activity (Earias vittella [29]): 44%; mortality (Earias vittella [30]): 40%; mortality (Earias vittella [31]): 42.5%; Activity (Earias vittella [32]): 55 mg; Activity (Earias vittella [33]): 50.4 mg; Time (Earias vittella [34]): 10 days; Activity (Earias vittella [35]): 74.85%; Activity (Earias vittella [36]): 82.14%; Time (Earias vittella [37]): 12.2 days; mortality (Earias vittella [38]): 20%; mortality (Earias vittella [39]): 15%; Time (Earias vittella [40]): 10.6 days |
